Data set [1] can be described thus: Chemical stability in pH 6 buffer after 2 hrs. Type of data set: physicochemical. The note with it: pH 6, 2 h. The gist of the method:
(§1)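 Hydrolysis at 37 °C in pH 6.0 uptake buffer (140 mM NaCl, 5.4 mM KCl, 1.8 mM CaCl2, 0.8 mM MgSO4, 5 mM glucose, 25 mM MES) or 10 mM phosphate pH 7.4. Compound added from 200 mM DMSO stock. […] Triplicate, mean ± SEM.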

The nature of data set [2]: Chemical stability assessed as half life of hydrolysis in pH 7.4 buffer. Type of data set: physicochemical. The following applies: for t1/2: buffer. A digest of the protocol: as §1
Data set [3] has as its system HeLa. Nature of the data set: Stability in human HeLa cell homogenate assessed as half life of hydrolysis. Type of data set: ADME, cell-based. The gist of the method:
(§2)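 Homogenates from HeLa or Caco-2 cells: NaCl-washed, collected in 10 mM phosphate pH 7.4, sonicated on ice, spun 10,000 rpm 10 min at 4 °C; supernatant adjusted to 500 μg/mL protein. Compound added from 200 mM DMSO stock at 37 °C.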

Data set [4] deals with Caco-2. Nature of the data set: Stability in human Caco-2 cell homogenate assessed as half life of hydrolysis. The class given is ADME, Colon. A digest of the protocol:
as §2

The target in data set [5] is T1, Serine hydrolase BPHL (Homo sapiens) (UniProt Q86WA6).
T1 sequence (whole entry): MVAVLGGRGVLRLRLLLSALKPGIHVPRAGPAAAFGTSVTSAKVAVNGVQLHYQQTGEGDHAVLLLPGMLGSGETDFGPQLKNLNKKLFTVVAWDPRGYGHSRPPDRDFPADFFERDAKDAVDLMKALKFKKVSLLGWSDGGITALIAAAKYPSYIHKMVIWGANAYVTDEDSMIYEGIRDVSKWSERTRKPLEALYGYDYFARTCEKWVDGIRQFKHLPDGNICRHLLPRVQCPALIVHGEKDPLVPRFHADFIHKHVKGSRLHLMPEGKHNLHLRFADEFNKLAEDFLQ
Nature of the data set: Ratio of Kcat to Km of human recombinant VACVase assessed as hydrolysis. A digest of the protocol:
(§3)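 Recombinant human VACVase expressed in and purified from E. coli, stored at −80 °C, protein measured by Bio-Rad DC assay against BSA. Run in 50 mM HEPES pH 7.4 at 37 °C with 5 min buffer preincubation, enzyme added, then substrate to start. Michaelis-Menten fit; kcat = Vmax/[enzyme]0 using 28.83 kDa mass, active protein normalized to valacyclovir specific activity. Triplicate.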

In data set [6] the target is T2, Solute carrier family 15 member 1 (Homo sapiens, UniProt P46059).
T2 sequence (P46059 whole entry): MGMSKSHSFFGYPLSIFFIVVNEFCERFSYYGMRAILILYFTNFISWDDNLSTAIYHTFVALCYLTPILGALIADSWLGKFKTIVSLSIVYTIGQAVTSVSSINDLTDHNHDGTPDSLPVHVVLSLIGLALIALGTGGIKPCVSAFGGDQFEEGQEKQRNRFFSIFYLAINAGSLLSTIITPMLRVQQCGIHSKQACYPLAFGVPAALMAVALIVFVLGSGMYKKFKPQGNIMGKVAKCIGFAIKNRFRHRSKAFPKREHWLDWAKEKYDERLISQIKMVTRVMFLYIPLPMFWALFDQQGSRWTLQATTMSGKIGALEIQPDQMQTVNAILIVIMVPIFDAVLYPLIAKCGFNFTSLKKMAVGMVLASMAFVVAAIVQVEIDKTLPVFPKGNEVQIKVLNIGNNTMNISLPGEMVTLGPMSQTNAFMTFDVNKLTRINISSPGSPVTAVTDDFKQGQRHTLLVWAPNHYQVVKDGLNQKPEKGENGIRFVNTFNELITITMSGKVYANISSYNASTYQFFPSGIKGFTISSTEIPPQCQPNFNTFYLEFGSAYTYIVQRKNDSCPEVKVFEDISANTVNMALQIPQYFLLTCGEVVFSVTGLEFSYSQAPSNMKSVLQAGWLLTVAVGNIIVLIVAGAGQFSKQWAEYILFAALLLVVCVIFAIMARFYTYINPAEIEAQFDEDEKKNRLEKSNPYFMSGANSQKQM
Briefly: Inhibition of human PEPT1-mediated [3H]Gly-Sar uptake in human HeLa cells. Type of data set: cell-based. A digest of the protocol: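 HeLa cells grown 5 days, infected with hPEPT1 adenovirus 3 days before assay, washed in pH 6.0 MES uptake buffer. Incubated 30 min at 37 °C with 10 μM Gly-Sar (0.1 μM [3H]) plus test compound at 0.05–5 mM. Cells washed ice-cold, lysed in 0.1% SDS, scintillation counted. IC50 by nonlinear fit; n=4.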

For data set [7], the system named is HeLa. Nature of the data set: Drug uptake in human HeLa cells expressing hPEPT1 after 60 mins. The following applies: 1 h. The class given is ADME, cell-based. The gist of the method: (§4)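 HeLa cells, with or without hPEPT1 adenovirus infection 3 days before assay, after 5 days' growth. Preincubated 15 min in pH 6.0 MES uptake buffer, then given 1 mM compound for 60 min at 37 °C. Cells washed in ice-cold DPBS, sonicated, TFA-precipitated (final 7%), supernatant read by HPLC and normalized to protein (nmol/mg). Donor solution stability by HPLC. Triplicate, mean ± SEM.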

The nature of data set [8]: Stability in human HeLa cells expressing hPEPT1 after 60 mins. The class given is ADME, cell-based. The note with it: read-out: Stability. The gist of the method: as §4
In data set [9] the test system is HeLa. Briefly: Drug uptake in human HeLa cells after 60 mins. Type of data set: ADME, cell-based. The following applies: 1 h. A digest of the protocol: as §4
Data set [10] in a line: Stability in human HeLa cells after 60 mins. The following applies: read-out: Stability. Type of data set: ADME, cell-based. A digest of the protocol:
as §4

The test system of the next data set is hPEPT1. Briefly: Drug uptake in human HeLa cells expressing hPEPT1 after 60 mins relative ro control. The class given is ADME, cell-based. The gist of the method: as §4
The nature of data set [11]: Stability in apical side in human Caco-2 cells at 120 mins by permeability study. Type of data set: ADME, cell-based. The following applies: read-out: Stability. On the technique in general: Caco-2 cells form a polarised layer with tight junctions and transporters.
Data set [12] is described as follows: Chemical stability in pH 7.4 buffer after 2 hrs. Type of data set: physicochemical. The note with it: pH 7.4, 2 h. The gist of the method:
as §1

In data set [13] the test system is HeLa. Briefly: Stability in human HeLa cell homogenate after 2 hrs. Type of data set: ADME, cell-based. A digest of the protocol:
as §2

Data set [14] deals with Caco-2. Briefly: Stability in human Caco-2 cell homogenate after 2 hrs. Type of data set: ADME, cell-based. The note with it: caco-2, 2 h. The gist of the method: as §2
Substrate in data set [15]: CC(C)[C@H](N)C(=O)OCCOCn1cnc2c(=O)nc(N)[nH]c21
Nature of the data set: (§5) Activity of human recombinant VACVase assessed as hydrolysis. The gist of the method:
as §3

Substrate in data set [16]: CC(C)[C@H](N)C(=O)OCc1cccc(NC(=N)N)c1
The description is as §5. A digest of the protocol: as §3

Substrate in data set [17]: CC[C@H](C)[C@H](N)C(=O)OCc1cccc(NC(=N)N)c1
Described as §5. A digest of the protocol:
as §3

Substrate in data set [18]: N=C(N)Nc1cccc(COC(=O)[C@@H](N)Cc2ccccc2)c1
Described as §5. The gist of the method:
as §3

Substrate in data set [19]: CC(C)[C@H](N)C(=O)OCCOCn1cnc2c(=O)nc(N)[nH]c21
Nature of the data set: (§6) Activity of human recombinant VACVase assessed as hydrolysis measured per ug of protein. A digest of the protocol: as §3

Substrate in data set [20]: CC(C)[C@H](N)C(=O)OCc1cccc(NC(=N)N)c1
The description is as §6. The gist of the method: as §3

Substrate in data set [21]: CC[C@H](C)[C@H](N)C(=O)OCc1cccc(NC(=N)N)c1
Described as §6. The gist of the method: as §3

Substrate in data set [22]: N=C(N)Nc1cccc(COC(=O)[C@@H](N)Cc2ccccc2)c1
The data set is described as §6. A digest of the protocol: as §3

As usually defined, the IC50 is the concentration that inhibits the measured activity by half. As for `CC(C)[C@H](N)C(=O)OCc1cccc(NC(=N)N)c1`, the Stability result in data set [1] is listed as “Stable”. Moreover, the t1/2 came out at 8.227 h in data set [2], 0.338 h in the data set with HeLa [3] and 0.08 h in the data set with Caco-2 [4]. The Ratio in data set [5] turned out to be 3370 mM⁻¹ s⁻¹. Moreover, in [6], inhibition was half-maximal at 650 µM (IC50). Further, the Drug uptake in the data set with HeLa [7] is given as 50.2 nmol/mg; with HeLa [9], under 2 nmol/mg. For the same molecule, the remaining at 1 h in data set [8] was 96.9%; in [10] it was 98%. Besides, the uptake ratio at 1 h in the data set with hPEPT1 is over 25. Besides, the remaining at 2 h in data set [11] was 86.5%.

In general, half-life refers to the time in which the quantity being followed falls by half. In the case of `CC(C)[C@H](N)C(=O)OCCOCn1cnc2c(=O)[nH]c(N)nc21` [VALACYCLOVIR], in data set [1], the Stability entry is on record as “Stable”. Also, the half-life in [2] (pH 7.4 buffer) was 8.23 h. Besides, the t1/2 turned out to be 2.37 h in the data set with HeLa [3] and 0.522 h with Caco-2 [4]. Further, half-maximal inhibition in [6] (IC50) required 1420 µM. The figures for the Drug uptake in the data set on HeLa [7] and with HeLa [9] were 5.5 nmol/mg and under 0.2 nmol/mg, respectively. Also, the remaining at 1 h in [8] came out at 96.8%; in data set [10] it was 99.2%. Besides, the remaining at 2 h in [11] was determined as 94.7%.

Take `CC[C@H](C)[C@H](N)C(=O)OCc1cccc(N=C(N)N)c1`: the Stability result in [1] is recorded as “Stable”. Further, the t1/2 is 11.75 h in data set [2], 2.287 h with HeLa [3] and 0.993 h in the data set on Caco-2 [4]. Besides, the concentration for half-maximal inhibition (IC50) in [6] stood at 630 µM. For the same molecule, the Drug uptake in the data set on HeLa [7] is 27.7 nmol/mg; in the data set with HeLa [9], under 2 nmol/mg. For the same molecule, the results for the remaining at 1 h in data set [8] and in data set [10] were 98.7% and 99%, respectively. Further, the uptake ratio at 1 h with hPEPT1 was over 13. Further, the remaining at 2 h in data set [11] is 96.6%.

For the molecule `N=C(N)Nc1cccc(CO)c1` [[3-(hydroxymethyl)phenyl]guanidine], the Stability result (in data set [1]; in [12]; in the data set with HeLa [13]; with Caco-2 [14]) was “Stable” in each case. In addition, the IC50 in data set [6] was over 3000 µM. Moreover, the Drug uptake is on record as 5.5 nmol/mg with HeLa [7] and 3.8 nmol/mg in the data set with HeLa [9]. Also, the uptake ratio at 1 h in the data set on hPEPT1 is 1.4.

Regarding `CC[C@H](C)[C@H](N)C(=O)OCc1cccc(NC(=N)N)c1`, the Ratio in data set [5] came out at 1580 mM⁻¹ s⁻¹.

As to `NC(N)=Nc1cccc(COC(=O)[C@@H](N)Cc2ccccc2)c1`, the Stability result in data set [1] is recorded as “Stable”. The t1/2 is 4.363 h in data set [2], under 0.083 h in the data set on HeLa [3] and under 0.017 h in the data set on Caco-2 [4]. In data set [6], this molecule came in with an IC50 of 2330 µM. For the same molecule, the Drug uptake worked out at 14.8 nmol/mg in the data set with HeLa [7] and 1.7 nmol/mg with HeLa [9]. Besides, the remaining at 1 h in [8] stood at 83.8%; in data set [10] it was 87.2%. Also, the uptake ratio at 1 h in the data set on hPEPT1 stood at 8.8. In [11], the remaining at 2 h was determined as 3.9%.

Regarding `CC(C)[C@@H](N)C(=O)OCc1cccc(NC(=N)N)c1`, in data set [11], the remaining at 2 h is 98.8%.

In the case of `CC(C)[C@H](N)C(=O)OCCOCn1cnc2c(=O)nc(N)[nH]c21`, in [5], the Ratio was found to be 850 mM⁻¹ s⁻¹.

As for `N=C(N)Nc1cccc(COC(=O)[C@@H](N)Cc2ccccc2)c1`, in data set [5], the Ratio is 1660 mM⁻¹ s⁻¹.

B1: Serine hydrolase BPHL (Homo sapiens), Q86WA6 (protein)
chain: MVAVLGGRGVLRLRLLLSALKPGIHVPRAGPAAAFGTSVTSAKVAVNGVQLHYQQTGEGDHAVLLLPGMLGSGETDFGPQLKNLNKKLFTVVAWDPRGYGHSRPPDRDFPADFFERDAKDAVDLMKALKFKKVSLLGWSDGGITALIAAAKYPSYIHKMVIWGANAYVTDEDSMIYEGIRDVSKWSERTRKPLEALYGYDYFARTCEKWVDGIRQFKHLPDGNICRHLLPRVQCPALIVHGEKDPLVPRFHADFIHKHVKGSRLHLMPEGKHNLHLRFADEFNKLAEDFLQ
As a reminder, the Km is the concentration of substrate that gives half-maximal velocity. Usually kcat stands for the number of substrate molecules converted per active site and unit of time at saturation. On to B1, for which the Michaelis-Menten constant (Km) in [15] was found to be 68 µM; in data set [16], 46 µM; in data set [17], 9 µM; in [18], 207 µM. For the same molecule, the turnover number (kcat) in data set [15] amounted to 58 s⁻¹; in data set [16] it was 154 s⁻¹; in data set [17] it was 14 s⁻¹; in data set [18], 345 s⁻¹. Besides, the Vmax in data set [19] was 120 nmol/min; in [20], 321 nmol/min/µg; in data set [21] it was 30 nmol/min/µg; in data set [22], 718 nmol/min/µg.

The values above are taken from ChEMBL document CHEMBL1157698, “Enhancing the intestinal absorption of molecules containing the polar guanidino functionality: a double-targeted prodrug approach” (J Med Chem, 2010).
